Assay results reported in ChEMBL document CHEMBL4715907, “Cytoprotective activities of kinetin purine isosteres” (Bioorg Med Chem, 2021).
Activity calls are given as the source filed them. The rule behind the calls is not given here.

Experiments:
[1] = Apparent permeability of compound in human Caco2 cells; type: ADME, cell-based; settings: Caco-2
[2] = Protein binding in human plasma at 10 uM after 4 hrs by RF-MS analysis; type: ADME, cell-free; settings: read-out: PPB (converted)
[3] = Apparent permeability of compound in MDCK-MDR1 cells; type: ADME, cell-based, Canis lupus familiaris; settings: dog
Summary of the method: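 MDCK-MDR1 cells formed monolayers on 1 µm pore Transwell filters, used only if intact by Lucifer Yellow rejection. Cells were washed with HBSS and pre-equilibrated at pH 7.4 for 1 h, then exposed to 10 µM compound in HBSS pH 7.4 for 1 h, apical-to-basal and basal-to-apical. Donor and acceptor were quantified by RapidFire MS/MS (MRM). Papp = (dQ/dt)/(C0 × A), duplicates.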

[4] = Stability in human liver microsomes assessed as parent compound remaining at 2 uM measured up to 60 mins by RF-MS analysis; type: ADME, Microsome; settings: read-out: Stabilty
[5] = Stability in human plasma assessed as parent compound remaining at 2 uM measured up to 120 mins by RF-MS analysis; type: ADME, cell-free; settings: read-out: Stabilty
GM04663 = assay: Cytoprotective activity in human GM04663 cells assessed as aberrant splicing of ELP1 mRNA expression at 50 uM incubated for 24 hrs by RT-PCR anlaysis; type: functional, cell-based
Summary of the method: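 GM04663 patient fibroblasts, about 500,000 per 10 cm dish in DMEM with 10% FBS, were grown overnight and then treated 24 h at 50 µM, with DMSO vehicle. Total RNA was extracted with Trizol and reverse-transcribed. ELP1 nt 2194–2593 (NM_003640.5) was amplified over 34 cycles with 63.8 °C annealing. Wild-type and aberrant transcripts were quantified by peak area against DNA standards of known size and concentration.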

[6] = molecular target: T1, Frataxin, mitochondrial (Homo sapiens) (UniProt Q16595); assay: Activation of His6-tagged-thrombin cleavage site-fused FXN (79 to 207 residues) (unknown origin) assessed as increase in Fe-S cluster biosynthesis at 30 to 500 uM by UV-visible spectroscopy relative to control; settings: dose 30-500 µM
T1 sequence (whole entry): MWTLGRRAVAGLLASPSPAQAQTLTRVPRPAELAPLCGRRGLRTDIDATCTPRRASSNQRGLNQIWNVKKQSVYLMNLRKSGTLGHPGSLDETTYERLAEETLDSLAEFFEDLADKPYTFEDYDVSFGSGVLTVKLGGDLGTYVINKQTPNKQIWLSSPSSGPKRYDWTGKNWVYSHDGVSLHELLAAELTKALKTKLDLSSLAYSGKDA
Summary of the method: (§1)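 Mouse ISC machinery reconstituted in vitro from purified proteins under anaerobic conditions. Buffer was 50 mM Tris, 150 mM NaCl, pH 8, with 50 µM apo-ISCU loaded with one equivalent Fe2+, 5 µM NFS1-ISD11-ACP, 5 µM FDX2, 2 µM FDXR and 100 µM NADPH. Compounds in DMSO were tested at 30, 50, 100, 200 and 500; DMSO was equalized. 5 µM FXN served as positive control. Run in triplicate.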

GM04078 [7] = assay: Cytoprotective activity against BSO-induced toxicity in human GM04078 cells assessed as increase in cell viability preincubated for 24 hrs followed by BSO-stimulation and […] by resazurin fluorescence based assay; type: functional
SH-SY5Y [8] = assay: Cytoprotective activity against glutamate-induced human ATRA-differentiated SH-SY5Y cells assessed as reduction in oxidative stress […] by dihydroethidium staining based assay; type: functional, cell-based; settings: dose 0.1-10 µM
SH-SY5Y [9] = assay: Cytoprotective activity against glutamate-induced ATRA-differentiated human SH-SY5Y cells assessed as reduction in cell death at 10 uM after 24 hrs by propidium iodide staining based assay relative to control; type: functional; set-up: scale not given: the % may be the effect or the level left
Summary of the method: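 SH-SY5Y cells (20,000/well) differentiated 48 h with 10 µM ATRA in DMEM/F12 with 1% FBS. Medium replaced by fresh DMEM/F12 with 1% FBS containing test compound at 0.1, 1 or 10 µM; DMSO vehicle as negative control. Cells exposed immediately to 160 mM glutamate for 24 h. Dead cells stained with propidium iodide (1 µg/mL final, 15 min, rt); fluorescence read at ex 535/em 617 nm.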

[10] = Drug degradation in human liver microsomes at 2 uM measured up to 60 mins by RF-MS analysis; type: ADME, Tissue, Microsome; settings: read-out: Drug degradation
GM04078 [11] = assay: Cytoprotective activity against BSO-induced toxicity in human GM04078 cells assessed as restoring GSH level […] by confocal microscopic method; type: functional, cell-based; settings: time 32.0 hrs
GM04078 [12] = assay: Cytoprotective activity against BSO-induced toxicity in human GM04078 cells assessed as increase in cell viability at 10 to 50 uM preincubated for 24 hrs followed by BSO-stimulation and […] by resazurin fluorescence based assay; type: functional; settings: dose 10-50 µM
[13] = molecular target: T1, Frataxin, mitochondrial (Homo sapiens); assay: Inhibition of His6-tagged-thrombin cleavage site-fused FXN (79 to 207 residues) (unknown origin) assessed as increase in Fe-S cluster biosynthesis at 30 to 500 uM by UV-visible spectroscopy relative to control; settings: dose 30-500 µM; summary of the method: as §1
GM04078 [14] = assay: Cytoprotective activity against BSO-induced toxicity in human GM04078 cells assessed as restoring FXN protein expression at 10 to 50 uM after 48 hrs by immunodetection assay; type: functional, cell-based; settings: dose 10-50 µM
Summary of the method: (§2)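 GM04078 cells (about 1.4 million per 10 cm dish, DMEM with 10% FBS) were treated 24 h after seeding at 10 and 50 µM and harvested after 48 h. Lysates in Laemmli buffer were normalized by Bradford, 25–40 µg run on 12.5% SDS-PAGE and transferred to PVDF. Blots were probed with anti-frataxin mouse antibody (18A5DB1), actin as loading control, HRP secondary and ECL.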

SH-SY5Y [15] = assay: Cytoprotective activity against glutamate-induced human ATRA-differentiated SH-SY5Y cells from ECACC assessed as reduction in oxidative stress at 10 uM after 24 hrs by dihydroethidium staining based assay; type: functional, cell-based
GM04078 [16] = assay: Cytoprotective activity against BSO-induced toxicity in human GM04078 cells assessed as restoring FXN protein expression at 10 to 50 uM after 48 hrs by Western blot analysis; type: functional, cell-based; settings: dose 10-50 µM; summary of the method: as §2

Row | Papp [1] | fraction unbound at 4 h, 10 µM [2] | Papp [3] | remaining at 1 h, 2 µM [4] | remaining at 2 h, 2 µM [5] | SMILES | Activity (GM04663) | other results
1 | 7.6 ×10⁻⁶ cm/s | 0.871 | 16.3 ×10⁻⁶ cm/s | 78% | 83% | c1coc(CNc2ncnc3cn[nH]c23)c1 | inactive | 
2 | 7.6 ×10⁻⁶ cm/s | 0.871 | 16.3 ×10⁻⁶ cm/s | 78% | 83% | c1coc(CNc2ncnc3[nH]ccc23)c1 | Active | 
3 | 7.6 ×10⁻⁶ cm/s | 0.871 | 16.3 ×10⁻⁶ cm/s | 78% | 83% | c1coc(CNc2ncnc3sccc23)c1 | Active | 
4 | 7.6 ×10⁻⁶ cm/s | 0.871 | 16.3 ×10⁻⁶ cm/s | 78% | 83% | c1coc(CNc2ncnc3cc[nH]c23)c1 | Active | 
5 | 7.6 ×10⁻⁶ cm/s | 0.871 | 16.3 ×10⁻⁶ cm/s | 78% | 83% | c1coc(CNc2ncnc3occc23)c1 | Active | 
6 | 7.6 ×10⁻⁶ cm/s | 0.871 | 16.3 ×10⁻⁶ cm/s | 78% | 83% | c1coc(CNc2ncnc3ccsc23)c1 | Active | metabolised at 1 h, 2 µM [10]: > 50%
7 | 7.6 ×10⁻⁶ cm/s | 0.871 | 16.3 ×10⁻⁶ cm/s | 78% | 83% | c1coc(CNc2ncnc3[nH]nnc23)c1 | inactive | 

Second part, the compound before the results:

Row | SMILES | Papp [1] | fraction unbound at 4 h, 10 µM [2] | Papp [3] | remaining at 1 h, 2 µM [4] | remaining at 2 h, 2 µM [5] | Activity (GM04663) | other results
8 | c1coc(CNc2nccc3[nH]cnc23)c1 | 7.6 ×10⁻⁶ cm/s | 0.871 | 16.3 ×10⁻⁶ cm/s | 78% | 83% |  | Activity [6]: 0.5%; Activity (GM04078 [7]): Dose-dependent effect
9 | Cc1ccc(CN(C)c2ncnc3c2cnn3C)o1 |  |  |  |  |  | inactive | 
10 | c1coc(CNc2ccnc3[nH]cnc23)c1 | 7.6 ×10⁻⁶ cm/s | 0.871 | 16.3 ×10⁻⁶ cm/s | 78% | 83% |  | 
11 | Clc1nc(NCc2ccco2)c2cc[nH]c2n1 | 7.6 ×10⁻⁶ cm/s | 0.871 | 16.3 ×10⁻⁶ cm/s | 78% | 83% | Active | 
12 | Clc1cc(NCc2ccco2)c2nc[nH]c2n1 | 7.6 ×10⁻⁶ cm/s | 0.871 | 16.3 ×10⁻⁶ cm/s | 78% | 83% |  | 
13 | Cl.c1coc(CNc2ncnc3ccccc23)c1 | 7.6 ×10⁻⁶ cm/s | 0.871 | 16.3 ×10⁻⁶ cm/s | 78% | 83% | Active | 
14 | Clc1nc(NCc2ccco2)c2[nH]cnc2n1 | 7.6 ×10⁻⁶ cm/s | 0.871 | 16.3 ×10⁻⁶ cm/s | 78% | 83% |  | 
15 | c1coc(CNc2ncnc3[nH]cnc23)c1 [KINETIN] | 7.6 ×10⁻⁶ cm/s | 0.871 | 16.3 ×10⁻⁶ cm/s | 78% | 83% |  | 
16 | c1coc(CNc2ccnc3ccnn23)c1 | 7.6 ×10⁻⁶ cm/s | 0.871 | 16.3 ×10⁻⁶ cm/s | 78% | 83% |  | 
17 | Clc1nc(NCc2ccco2)c2[nH]ccc2n1 | 7.6 ×10⁻⁶ cm/s | 0.871 | 16.3 ×10⁻⁶ cm/s | 78% | 83% | Active | Activity (SH-SY5Y [8]): Dose-dependent effect; Activity (SH-SY5Y [9]): 10%
18 | Clc1cc2[nH]cnc2c(NCc2ccco2)n1 | 7.6 ×10⁻⁶ cm/s | 0.871 | 16.3 ×10⁻⁶ cm/s | 78% | 83% |  | Activity (GM04078 [11]): inactive; Activity (SH-SY5Y [8]): Dose-dependent effect; Activity (GM04078 [12]): Active; inhibition [13]: Active; Activity (SH-SY5Y [9]): 10%; Activity (GM04078 [14]): inactive; Activity (GM04078 [7]): Dose-dependent effect; Activity (SH-SY5Y [15]): Active; Activity (GM04078 [16]): inactive
19 | Cc1ccc(C(C)Nc2ncnc3c2cnn3C)o1 (configuration not stated) |  |  |  |  |  | inactive | 
20 | CN(Cc1ccco1)c1ncnc2c1cnn2C |  |  |  |  |  | inactive | 
21 | Cc1ccc(CNc2ncnc3[nH]ncc23)o1 |  |  |  |  |  | inactive | 
22 | Cc1oc2ncnc(NCc3ccco3)c2c1C | 7.6 ×10⁻⁶ cm/s | 0.871 | 16.3 ×10⁻⁶ cm/s | 78% | 83% | Active | Activity (SH-SY5Y [8]): Dose-dependent effect; Activity (SH-SY5Y [9]): 10%; metabolised at 1 h, 2 µM [10]: > 50%
